S1P3 ag: activates the human S1P3 receptor; 60,000 tested, 0.1% active; S1P3 NFAT-BLA reporter cells, agonism, FRET ratio; relative to 1 µM S1P, basal subtracted; AID 373; activation, % at 4.5 µM;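 active = activation above the screen-wide mean plus 3 SD, cut at about 4.5% in these data, passing the limit was not always enough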
Target sequence (Q99500 whole entry, looked up): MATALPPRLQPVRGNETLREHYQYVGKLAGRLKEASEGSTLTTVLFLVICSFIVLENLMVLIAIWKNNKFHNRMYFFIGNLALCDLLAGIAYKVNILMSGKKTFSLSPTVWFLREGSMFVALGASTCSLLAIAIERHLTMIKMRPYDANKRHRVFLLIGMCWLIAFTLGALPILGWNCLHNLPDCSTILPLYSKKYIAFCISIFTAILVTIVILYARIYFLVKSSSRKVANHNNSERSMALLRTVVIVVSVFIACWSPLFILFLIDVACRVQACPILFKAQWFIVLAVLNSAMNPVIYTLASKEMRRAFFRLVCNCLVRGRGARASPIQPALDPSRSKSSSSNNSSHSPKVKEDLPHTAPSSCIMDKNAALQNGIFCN
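Benchmarks: high control 1 µM S1P / System: stable CHO line with human S1P3, Gα16, NFAT-BLA reporter / Dosing: single compound concentration, 4.5 µM final / Timing: 4 h compound at 37 °C, 2 h substrate at RT / Measured by: FRET β-lactamase substrate fluorescence, excitation 405 nm, 460/535 nm emission ratio, background-subtracted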
HTR1E antagonist: blocks the human 5-HT1E serotonin receptor | P28566 | CHO 5-HT1E Ga15 NFAT-bla reporter, FRET, antagonist | inhibition, % at 6 µM | 65,000 tested, 0.99% active;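 active = inhibition above a set limit, the mean inhibition across every tested compound plus 3 SD, cut at about 29% in these data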;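 note: signal is the 460 over 535 nm emission ratio of beta-lactamase substrate; 0% = agonist plus DMSO wells and 100% = wells without agonist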
5HT1a ag: activates the human 5-HT1a serotonin receptor | P08908 | CHO 5-HT1a Ga15 NFAT-bla reporter, FRET ratio; 0% basal, 100% maximal reference agonist | activation, % at 10 µM | 65,000 tested, 0.56% active | AID 567;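 active = activation above the screen-wide mean activation plus 3 SD, cut at about 19% in these data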;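 note: 0% = DMSO wells and 100% = 5-CT at EC100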
5HT1a antag: antagonists of human 5-HT1a serotonin receptor; inhibition, % at 10 µM; CHO 5-HT1a Ga15 NFAT-bla reporter, antagonist mode; P08908; 62,000 tested, 0.68% active;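 active = inhibition above the mean of all tested compounds plus 3 SD, cut at about 43% in these data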;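 note: receptor stimulated by 5-CT agonist at 100 nM near EC80; beta-lactamase reporter measured by ratiometric fluorescence of a cleavable substrate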
S1P1 ag pot: activates or potentiates agonism at human S1P1 receptor; P21453; S1P1 CRE-bla cells, forskolin, beta-lactamase FRET, potentiator mode; S1P1 agonist co-added at EC20, 2 nM; 100% = saturating reference agonist, 0% = basal; activation, % at 9.5 µM; 56,000 tested, 0.57% active;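 active = activation above a cutoff set at the mean activation of all tested compounds plus 3 SD, cut at about 54% in these data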;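 note: forskolin at 4 µM as EC80 and the EC20 agonist is SEW2871; 100% = SEW2871 at its EC100 plus forskolin at EC80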
HTR1E agonist: activates the human 5-HT1E serotonin receptor; activation, % at 6 µM; 65,000 tested, 0.69% active; P28566; CHO 5-HT1E Ga15 NFAT-bla reporter, FRET; 0% DMSO wells, 100% control agonist wells; AID 574;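 active = activation above a set limit, the screen-wide mean activation plus 3 SD, cut at about 8.5% in these data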;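 note: 100% = positive control agonist at 1 µM giving full maximal response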
An asterisk follows results filed as active. Sampled rows, rich in hits. Any-hit rate of the full collection: about 3%.

`CC(=O)Nc1ccc(S(=O)(=O)N(C)c2ccc(O)cc2)cc1` gave S1P3 ag -1, HTR1E antagonist 4, 5HT1a ag -2, 5HT1a antag 1, S1P1 ag pot 6 and HTR1E agonist 52*.
Screening CC(C)n1cc(/C=C(\C#N)S(=O)(=O)c2ccccc2)c2ccccc21 returned S1P3 ag 0, HTR1E antagonist -3, 5HT1a ag 13, 5HT1a antag -17, S1P1 ag pot -14 and HTR1E agonist 2.
Screening COc1ccc2[nH]cc(C(O)CN3CCN(c4ccccc4)CC3)c2c1 (stereo not given) returned S1P3 ag -1, HTR1E antagonist -4, 5HT1a ag 1, 5HT1a antag 13, S1P1 ag pot -16 and HTR1E agonist 0.
For N#CC1=C(N)Oc2n[nH]c(-c3ccccc3)c2C1c1cccc(OC(=O)N2CCOCC2)c1 (stereo not given) the results were S1P3 ag -1, HTR1E antagonist 14, 5HT1a ag 0, 5HT1a antag 9, S1P1 ag pot -21 and HTR1E agonist 11*.
For COc1cc2c(O)c3c(c(-c4ccc5c(c4)OCO5)c2cc1OC)C(=O)OC3 the results were S1P3 ag -1, HTR1E antagonist 34*, 5HT1a ag -1, 5HT1a antag 21, S1P1 ag pot 25 and HTR1E agonist -1.
Screening O=C(Nc1ccc(N2CCCCC2)c(Cl)c1)c1ncn[nH]1 returned S1P3 ag 0, HTR1E antagonist -5, 5HT1a ag -5, 5HT1a antag -60, S1P1 ag pot 127* and HTR1E agonist 1.
`Cc1ccc(SC/C(O)=C(\C#N)c2nc3ccccc3n2C)cc1` gave S1P3 ag -1, HTR1E antagonist -10, 5HT1a ag 0, 5HT1a antag -29, S1P1 ag pot -17 and HTR1E agonist 0.
For Cn1c(=O)c(NCCO)c2c3c(cccc31)C(=O)c1ccccc1-2 the results were HTR1E antagonist 14, 5HT1a ag 0, 5HT1a antag 6 and HTR1E agonist 1.
`COc1ccc(-c2nc(CS(=O)CC(=O)NCc3ccco3)c(C)o2)cc1OC` (stereo not given) gave S1P3 ag 0, HTR1E antagonist 29*, 5HT1a ag 0, 5HT1a antag 6, S1P1 ag pot -1 and HTR1E agonist 0.
`COc1ccccc1C(=O)N1CCN(Cc2ccc3c(c2)OCO3)CC1` gave S1P3 ag -2, HTR1E antagonist 2, 5HT1a ag -2, S1P1 ag pot -6 and HTR1E agonist 8.8*.
Screening O=C(COC(=O)c1ccccc1Oc1ccccc1)NC1CCS(=O)(=O)C1 (stereo not given) returned S1P3 ag 1, HTR1E antagonist 4, 5HT1a ag 0, 5HT1a antag -14, S1P1 ag pot 10 and HTR1E agonist 0.
COCCCNC(=O)CCn1c(=O)c2ccccc2n(CC(=O)Nc2c(C)cccc2C)c1=O was read as S1P3 ag 0, HTR1E antagonist -12, 5HT1a ag -4, 5HT1a antag 4, S1P1 ag pot -5 and HTR1E agonist 0.
Screening O=C(NCCc1c[nH]c2ccccc12)c1ccc(-n2cnnn2)cc1 returned S1P3 ag 0, HTR1E antagonist 10, 5HT1a ag -4, 5HT1a antag 4, S1P1 ag pot 6 and HTR1E agonist -1.
Screening Cc1ccc(C(=O)Nc2nc3ccccc3c(=O)s2)cc1 returned S1P3 ag 1, HTR1E antagonist -5, 5HT1a ag -2, 5HT1a antag 67*, S1P1 ag pot -11 and HTR1E agonist 0.
For CCOC(=O)C(CC)n1cnc2c(oc3ccccc32)c1=O (stereo not given) the results were S1P3 ag -1, HTR1E antagonist -5, 5HT1a ag -5, 5HT1a antag 0, S1P1 ag pot 21 and HTR1E agonist 0.
C=CCNc1nc(-c2c(C)nc3sccn23)cs1 was read as S1P3 ag 11, HTR1E antagonist -11, 5HT1a ag 1, 5HT1a antag -17 and HTR1E agonist 1.
Screening CC(C)COC(=O)NCCCOC(=O)Nc1ccccc1 returned S1P3 ag -1, HTR1E antagonist -3, 5HT1a ag 224*, 5HT1a antag 18, S1P1 ag pot 0 and HTR1E agonist 0.
Cn1cc(/C=N/n2cnc3scc(-c4ccccc4)c3c2=O)c2ccccc21 was read as S1P3 ag -1, HTR1E antagonist 30*, 5HT1a ag 3, 5HT1a antag 10, S1P1 ag pot 29 and HTR1E agonist -1.
`Cc1nn2c(-c3cccc(NC(=O)CSc4nc5ccccc5o4)c3)nnc2c2ccccc12` gave S1P3 ag 0, HTR1E antagonist 14, 5HT1a ag 1, 5HT1a antag -2, S1P1 ag pot 4 and HTR1E agonist 2.
COc1cc2c(cc1OC)-c1cc(NC3CC3)nc(=O)n1CC2 was read as S1P3 ag -1, HTR1E antagonist 20, 5HT1a ag 0, 5HT1a antag 9, S1P1 ag pot -28 and HTR1E agonist 1.
COc1ccc(CNc2nc(-c3cccnc3)nn2C(=O)c2cccs2)cc1 was read as S1P3 ag -1, HTR1E antagonist 31*, 5HT1a ag 0, 5HT1a antag 36, S1P1 ag pot 7 and HTR1E agonist 0.
CCC(C)C(NCc1cccc(C)c1)C(=O)O (stereo not given) was read as HTR1E antagonist 12, 5HT1a ag 1, 5HT1a antag -2 and HTR1E agonist -2.
c1ccc(C(Cc2nc(-c3ccncc3)no2)c2ccccc2)cc1 was read as S1P3 ag 42*, HTR1E antagonist 4, 5HT1a ag -1, 5HT1a antag 37 and HTR1E agonist -1.
`Cc1ccc(S(=O)(=O)N2c3ccc(S(N)(=O)=O)cc3CC2C)cc1` (stereo not given) gave S1P3 ag 0, HTR1E antagonist 14, 5HT1a ag 86*, 5HT1a antag 7 and HTR1E agonist -1.
For Cc1ccc(C)c(NC(=O)Cn2nc(C)c3ccccc3c2=O)c1 the results were S1P3 ag -1, HTR1E antagonist -4, 5HT1a ag -1, 5HT1a antag 3, S1P1 ag pot 3 and HTR1E agonist -1.
Screening Nc1nsc2ccccc12 returned S1P3 ag -2, HTR1E antagonist 25, 5HT1a ag -6, 5HT1a antag 73*, S1P1 ag pot 39 and HTR1E agonist -2.
CN=c1sc2ccccc2n1CC(O)COCc1ccco1 (stereo not given) was read as S1P3 ag 0, HTR1E antagonist -16, 5HT1a ag 0, S1P1 ag pot 2 and HTR1E agonist 36*.
Screening c1ccc2c(N3CCCC3)nc(-c3ccncc3)nc2c1 returned S1P3 ag 0, HTR1E antagonist 0, 5HT1a ag 1, 5HT1a antag 5, S1P1 ag pot -24 and HTR1E agonist 1.

Source: PubChem BioAssay (The Scripps Research Institute Molecular Screening Center)
